Assay results published in ChEMBL document CHEMBL1145184, “Synthesis, X-ray crystal structure study, and cytostatic and antiviral evaluation of the novel cycloalkyl-N-aryl-hydroxamic acids” (J Med Chem, 2005).
pIC50: −log10 of the molar value. In brackets after ≈: the same amount, converted by molar mass.

Columns and labels:
[1] = system: MCF7; assay: Inhibitory concentration of the compound was determined against MCF-7 cell line; assay type: functional, cell-based; details: Homo sapiens
[2] = system: Cell line; assay: Minimum cytotoxic concentration that causes a microscopically detectable alteration of cell morphology; assay type: functional; details: Homo sapiens
[3] = system: Cytomegalovirus; assay: Effective concentration against AD-169 strain of CMV virus expressed in HEL cells; assay type: functional, organism-based; details: Human betaherpesvirus 5, HEL
In short: (§1)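 Human embryonic lung (HEL) cell cultures infected with cytomegalovirus at 100 plaque forming units. EC50 is the concentration that cuts plaque formation by 50%, given in µg/mL.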

[4] = system: MOLT-4; assay: Inhibitory concentration of the compound was determined against Molt 4/C8 cell line; assay type: functional, cell-based; details: Homo sapiens
[5] = system: CCRF-CEM; assay: Inhibitory concentration of the compound was determined againstCEM cell line; assay type: functional, cell-based; details: Homo sapiens
[6] = system: HeLa; assay: Inhibitory concentration of the compound was determined againstHeLa cell line; assay type: functional, cell-based; details: Homo sapiens
[7] = system: SW-620; assay: Inhibitory concentration of the compound was determined against SW6 20 cell line; assay type: functional, cell-based; details: Homo sapiens
[8] = system: HEp-2; assay: Inhibitory concentration of the compound was determined against Hep2 cell line; assay type: functional, cell-based; details: Homo sapiens
[9] = Inhibitory concentration of the compound was determined against W138 cell line; assay type: functional, cell-based, Homo sapiens
In short: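 Cytostatic test on human normal fibroblasts, run in the same panel as the malignant tumour lines L1210, Molt4/C8, CEM, SW620, Hep2, MiaPaCa2, MCF7 and HeLa. The value is reported as an IC50.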

[10] = system: Cytomegalovirus; assay: Effective concentration against Davis strain of CMV virus expressed in HEL cells; assay type: functional, organism-based; details: Human betaherpesvirus 5, HEL; in short: as §1
[11] = system: L1210; assay: Inhibitory concentration against L1210 cell line; assay type: functional, cell-based; details: Mus musculus
[12] = system: MIA PaCa-2; assay: Inhibitory concentration of the compound was determined against MiaPaCa2 cell line; assay type: functional, cell-based; details: Homo sapiens
[13] = system: Cell line; assay: Cytotoxic concentration required to reduce cell growth by 50%; assay type: functional; details: Homo sapiens
In short: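 Growth of HEL cells was measured. CC50 is the concentration that reduces cell growth by 50%, given in µg/mL.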

[14] = system: L1210; assay: Inhibitory concentration of the compound was determined against L1210 cell line; assay type: functional, cell-based; details: Mus musculus
[15] = system: CCRF-CEM; assay: Inhibitory concentration ofthecompound was determined against CEM cell line; assay type: functional, cell-based; details: Homo sapiens
[16] = system: HeLa; assay: Inhibitory concentration of the compound was determined against HeLa cell line; assay type: functional, cell-based; details: Homo sapiens
[17] = system: CCRF-CEM; assay: Inhibitory concentration was determined against CEM cell line; assay type: functional, cell-based; details: Homo sapiens

| SMILES | pIC50 [1] | MCC [2] [µg/mL] | EC50 [3] [µg/mL] | pIC50 [4] | pIC50 [5] | pIC50 [6] | pIC50 [7] | pIC50 [8] | pIC50 [9] | EC50 [10] [µg/mL] | pIC50 [11] | pIC50 [12] | CC50 [13] [µg/mL] | pIC50 [14] | pIC50 [15] | pIC50 [16] | pIC50 [17] |
| --- | --- | --- | --- | --- | --- | --- | --- | --- | --- | --- | --- | --- | --- | --- | --- | --- | --- |
| O=C(C1CC1)N(O)c1ccc(Cl)cc1 | < 4.00 | 100 | > 20 | 4.62 | 4.60 | < 4.10 | 4.22 | < 4.00 | < 4.00 | > 20 | 4.66 | < 4.00 | 37 (≈ 175 µM) |  |  |  |  |
| O=C(CC1CCCCC1)N(O)c1ccc(Cl)cc1 | 5.00 | 50 | 7.3 (≈ 27.3 µM) | 4.48 | 4.80 | 4.52 | 5.05 | 5.05 | 4.30 | 6.2 (≈ 23.2 µM) |  | 5.10 | 129 (≈ 482 µM) | 4.59 |  |  |  |
| O=C(C1CCCCC1)N(O)c1ccc(Cl)cc1 | 4.10 | ≥ 20 | 7.3 (≈ 28.8 µM) | 4.72 |  | 4.52 | 5.00 | 4.40 | 4.00 | 8.9 (≈ 35.1 µM) |  | 4.70 | 28 (≈ 110 µM) | 4.80 | 4.77 |  |  |
| Nc1ccn(C[C@@H](CO)OCP(=O)(O)O)c(=O)n1.O.O [CIDOFOVIR] |  | ≥ 400 | 0.18 |  |  |  |  |  |  | 0.29 |  |  | 24 |  |  |  |  |
| Nc1nc2c(ncn2COC(CO)CO)c(=O)[nH]1 [GANCICLOVIR] |  | ≥ 400 | 0.37 (≈ 1.45 µM) |  |  |  |  |  |  | 0.37 (≈ 1.45 µM) |  |  |  |  |  |  |  |
| O=C(CCC1CCCCC1)N(O)c1ccc(Cl)cc1 | 4.70 | ≥ 4 | 1.5 (≈ 5.32 µM) | 4.62 | 4.44 | 4.52 | 4.70 | 4.52 | 4.52 | 0.8 (≈ 2.84 µM) |  | 5.00 | 4.7 (≈ 16.7 µM) | 4.68 |  |  |  |
| O=C(N(O)c1ccc(Cl)cc1)C12CC3CC(CC(C3)C1)C2 | < 4.00 | 100 | 13 (≈ 42.5 µM) | ≤ 3.30 | < 3.30 |  | < 4.00 | < 4.00 | < 4.00 | 7 (≈ 22.9 µM) |  | < 4.00 | > 50 | 3.54 |  | < 4.00 |  |
| O=C(CC1CCCCC1)N(O)c1ccccc1 | < 4.00 | 100 | 8 (≈ 34.3 µM) | 4.39 | 4.40 |  | 4.70 | < 4.00 | 4.15 | 8 (≈ 34.3 µM) |  | 4.40 | > 200 | 4.57 |  | 4.52 |  |
| O=C(CCC1CCCC1)N(O)c1ccc(Cl)cc1 | 5.00 | 100 | 10 (≈ 37.3 µM) | 4.55 |  | 4.52 | 5.00 | 4.70 | 5.00 | 8 (≈ 29.9 µM) |  | 5.15 | 20 (≈ 74.7 µM) | 4.42 |  |  | 4.43 |
